Measurements taken from ChEMBL document CHEMBL1255303, “In vitro and in vivo antifungal activities of T-2307, a novel arylamidine” (2008).
Values after ≈ are worked out from the molar mass of the structure shown.

Tests used:
Format in all cases: functional
Candida albicans [1] = test: Antifungal activity against Candida albicans ATCC 64550 after 47 hrs by broth microdilution method; settings: ATCC 64550, 47 h
Method in brief: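 Fluconazole-resistant or susceptible-dose-dependent C. albicans ATCC strains were tested by broth microdilution in RPMI 1640-MOPS. Inoculum was 1.1 × 10^3–1.5 × 10^3 CFU/ml, with incubation at 35°C for about 47 h. Yeast MIC was read as about 50% turbidity decrease relative to growth control, except amphotericin B, read at complete inhibition.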

Pichia kudriavzevii = test: Antifungal activity against Candida krusei clinical isolates after 48 hrs by broth microdilution method
Method in brief: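 Japanese hospital Candida isolates were tested by CLSI M27-A2 broth microdilution in RPMI 1640–MOPS, pH 7.0, with inocula of 0.57–2.5 × 10^3 CFU/ml at 35°C for about 48 h. Inocula came from 24-h potato dextrose agar cultures. MIC was the lowest concentration with about 50% turbidity reduction versus growth control (complete inhibition for amphotericin B). Range, MIC50 and MIC90 were reported.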

Aspergillus fumigatus [2] = test: Antifungal activity against Aspergillus fumigatus clinical isolates after 48 hrs by broth microdilution method
Method in brief: (§1)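 Clinical isolates from Japanese hospitals or culture collections were tested by broth microdilution in RPMI 1640-MOPS. Inoculum was 0.57 × 10^3–2.5 × 10^3 CFU/ml for yeasts and 0.4 × 10^4–3.3 × 10^4 CFU/ml for filamentous fungi. Incubation was at 35°C for about 48 h, or 72 h where footnoted. Results were summarised as MIC range, MIC50 and MIC90.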

Aspergillus nidulans = test: Antifungal activity against Aspergillus nidulans NBRC 33017 after 48 hrs by broth microdilution method; settings: NBRC 33017, 48 h
Method in brief: (§2)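 CLSI M27-A2 (yeasts) / M38-A (moulds) broth microdilution in RPMI 1640 buffered to pH 7.0 with 0.165 M MOPS. Malassezia furfur got the same medium supplemented with glucose, bile salts, glycerol, glycerol monostearate and Tween 20. Final inoculum 0.65 × 10^3–2.5 × 10^3 CFU/ml for yeasts and 0.87 × 10^4–3.8 × 10^4 CFU/ml for filamentous fungi. Incubation at 35°C except M. racemosus and F. solani, which were held at 30°C.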

Candida albicans [3] = test: Antifungal activity against Candida albicans ATCC MYA-1003 after 47 hrs by broth microdilution method; settings: ATCC MYA-1003, 47 h
Method in brief: (§3)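 Fluconazole-resistant or susceptible-dose-dependent ATCC C. albicans strains were tested by CLSI M27-A2 broth microdilution in RPMI 1640–0.165 M MOPS, pH 7.0, with a final inoculum of 1.1–1.5 × 10^3 CFU/ml at 35°C for about 47 h. MIC was the lowest concentration with a prominent (~50%) turbidity decrease relative to growth control; amphotericin B was read at complete inhibition.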

Trichophyton rubrum = test: Antifungal activity against Trichophyton rubrum NBRC 5467 after 72 hrs by broth microdilution method; settings: NBRC 5467, 72 h; method in brief: as §2
Cryptococcus neoformans [4] = test: Antifungal activity against Cryptococcus neoformans ATCC 90113 after 72 hrs by broth microdilution method; settings: ATCC 90113, 72 h; method in brief: as §2
Candida dubliniensis = test: Antifungal activity against Candida dubliniensis ATCC MYA-577 after 48 hrs by broth microdilution method; settings: ATCC MYA-577, 48 h; method in brief: as §2
Aspergillus fumigatus [5] = test: Antifungal activity against Aspergillus fumigatus IFM 46895 after 48 hrs by broth microdilution method; settings: IFM 46895, 48 h; method in brief: as §2
Aspergillus fumigatus [6] = test: Antifungal activity against Aspergillus fumigatus IFM 49895 after 48 hrs by broth microdilution method; settings: IFM 49895, 48 h; method in brief: as §2
Scedosporium boydii = test: Antifungal activity against Pseudallescheria boydii NBRC 32229 after 72 hrs by broth microdilution method; settings: NBRC 32229, 72 h; method in brief: as §2
Candida albicans [7] = test: Antifungal activity against Candida albicans ATCC 90028 after 48 hrs by broth microdilution method; settings: ATCC 90028, 48 h; method in brief: as §2
Aspergillus niger = test: Antifungal activity against Aspergillus niger NBRC 33023 after 48 hrs by broth microdilution method; settings: NBRC 33023, 48 h; method in brief: as §2
Candida albicans [8] = test: Antifungal activity against Candida albicans ATCC 10261 after 48 hrs by broth microdilution method; settings: ATCC 10261, 48 h; method in brief: as §2
Candida albicans [9] = test: Antifungal activity against Candida albicans ATCC 96901 after 47 hrs by broth microdilution method; settings: ATCC 96901, 47 h; method in brief: as §3
[10] = test system: Meyerozyma guilliermondii; test: Antifungal activity against Candida guilliermondii clinical isolates after 48 hrs by broth microdilution method; method in brief: as §1
Candida albicans [11] = test: Antifungal activity against Candida albicans ATCC MYA-573 after 47 hrs by broth microdilution method; settings: ATCC MYA-573, 47 h; method in brief: as §3
Cryptococcus neoformans [12] = test: Antifungal activity against Cryptococcus neoformans clinical isolates after 72 hrs by broth microdilution method; method in brief: as §1
Candida albicans [13] = test: Antifungal activity against Candida albicans ATCC MYA-575 after 47 hrs by broth microdilution method; settings: ATCC MYA-575, 47 h; method in brief: as §3
Candida tropicalis = test: Antifungal activity against Candida tropicalis clinical isolates after 48 hrs by broth microdilution method; method in brief: as §1
Candida albicans [14] = test: Antifungal activity against Candida albicans TIMM 1623 after 48 hrs by broth microdilution method; settings: TIMM 1623, 48 h; method in brief: as §2
Nakaseomyces glabratus = test: Antifungal activity against Candida glabrata ATCC 90030 after 48 hrs by broth microdilution method; settings: ATCC 90030, 48 h; method in brief: as §2
Saccharomyces cerevisiae = test: Antifungal activity against Saccharomyces cerevisiae ATCC 24657 after 48 hrs by broth microdilution method; settings: ATCC 24657, 48 h; method in brief: as §2
Rhizopus arrhizus = test: Antifungal activity against Rhizopus oryzae NBRC 31005 after 24 hrs by broth microdilution method; settings: NBRC 31005, 24 h; method in brief: as §2

OC(Cn1cncn1)(Cn1cncn1)c1ccc(F)cc1F [FLUCONAZOLE]
MIC (Candida albicans [1]): 16 µg/mL (≈ 52.2 µM) | MIC50 (Pichia kudriavzevii): 64 µg/mL (≈ 209 µM) | MIC90 (Pichia kudriavzevii): 64 µg/mL (≈ 209 µM) | MIC (Aspergillus fumigatus [2]): > 64 µg/mL | MIC50 (Aspergillus fumigatus [2]): > 64 µg/mL | MIC90 (Aspergillus fumigatus [2]): > 64 µg/mL | MFC (Aspergillus nidulans): > 64 µg/mL | MIC (Aspergillus nidulans): 64 µg/mL (≈ 209 µM) | MIC (Candida albicans [3]): 64 µg/mL (≈ 209 µM) | MFC (Trichophyton rubrum): > 64 µg/mL | MIC (Trichophyton rubrum): 0.25 µg/mL (≈ 0.816 µM) | MFC (Cryptococcus neoformans [4]): > 64 µg/mL | MIC (Cryptococcus neoformans [4]): 4 µg/mL (≈ 13.1 µM) | MFC (Candida dubliniensis): > 64 µg/mL | MIC (Candida dubliniensis): 0.125 µg/mL (≈ 0.408 µM) | MFC (Aspergillus fumigatus [5]): > 64 µg/mL | MIC (Aspergillus fumigatus [5]): > 64 µg/mL | MFC (Aspergillus fumigatus [6]): > 64 µg/mL | MIC (Aspergillus fumigatus [6]): > 64 µg/mL | MFC (Scedosporium boydii): > 64 µg/mL | MIC (Scedosporium boydii): 16 µg/mL (≈ 52.2 µM) | MFC (Candida albicans [7]): > 64 µg/mL | MIC (Candida albicans [7]): 0.125 µg/mL (≈ 0.408 µM) | MFC (Aspergillus niger): > 64 µg/mL | MIC (Aspergillus niger): > 64 µg/mL | MFC (Candida albicans [8]): > 64 µg/mL | MIC (Candida albicans [8]): 0.125 µg/mL (≈ 0.408 µM) | MIC (Candida albicans [9]): > 64 µg/mL | MIC50 [10]: 4 µg/mL (≈ 13.1 µM) | MIC90 [10]: 8 µg/mL (≈ 26.1 µM) | MIC (Candida albicans [11]): > 64 µg/mL | MIC50 (Cryptococcus neoformans [12]): 2 µg/mL (≈ 6.53 µM) | MIC90 (Cryptococcus neoformans [12]): 4 µg/mL (≈ 13.1 µM) | MIC (Candida albicans [13]): 16 µg/mL (≈ 52.2 µM) | MIC50 (Candida tropicalis): 0.5 µg/mL (≈ 1.63 µM) | MIC90 (Candida tropicalis): 1 µg/mL (≈ 3.27 µM) | MFC (Candida albicans [14]): > 64 µg/mL | MIC (Candida albicans [14]): 0.125 µg/mL (≈ 0.408 µM) | MFC (Nakaseomyces glabratus): > 64 µg/mL | MIC (Nakaseomyces glabratus): 8 µg/mL (≈ 26.1 µM) | MFC (Saccharomyces cerevisiae): > 64 µg/mL | MIC (Saccharomyces cerevisiae): 8 µg/mL (≈ 26.1 µM) | MFC (Rhizopus arrhizus): > 64 µg/mL | MIC (Rhizopus arrhizus): > 64 µg/mL

C[C@@H](c1ncncc1F)[C@](O)(Cn1cncn1)c1ccc(F)cc1F [VORICONAZOLE]
MIC (Candida albicans [1]): 0.25 µg/mL (≈ 0.716 µM) | MIC50 (Pichia kudriavzevii): 0.5 µg/mL (≈ 1.43 µM) | MIC90 (Pichia kudriavzevii): 0.5 µg/mL (≈ 1.43 µM) | MIC50 (Aspergillus fumigatus [2]): 1 µg/mL (≈ 2.86 µM) | MIC90 (Aspergillus fumigatus [2]): 1 µg/mL (≈ 2.86 µM) | MFC (Aspergillus nidulans): 0.25 µg/mL (≈ 0.716 µM) | MIC (Aspergillus nidulans): 0.125 µg/mL (≈ 0.358 µM) | MIC (Candida albicans [3]): 0.5 µg/mL (≈ 1.43 µM) | MFC (Trichophyton rubrum): > 64 µg/mL | MIC (Trichophyton rubrum): 0.0313 µg/mL (≈ 0.0896 µM) | MFC (Cryptococcus neoformans [4]): > 64 µg/mL | MIC (Cryptococcus neoformans [4]): 0.0625 µg/mL (≈ 0.179 µM) | MFC (Candida dubliniensis): > 64 µg/mL | MIC (Candida dubliniensis): 0.0078 µg/mL (≈ 0.0223 µM) | MFC (Aspergillus fumigatus [5]): 4 µg/mL (≈ 11.5 µM) | MIC (Aspergillus fumigatus [5]): 0.5 µg/mL (≈ 1.43 µM) | MFC (Aspergillus fumigatus [6]): 8 µg/mL (≈ 22.9 µM) | MIC (Aspergillus fumigatus [6]): 2 µg/mL (≈ 5.73 µM) | MFC (Scedosporium boydii): > 64 µg/mL | MIC (Scedosporium boydii): 1 µg/mL (≈ 2.86 µM) | MFC (Candida albicans [7]): > 64 µg/mL | MIC (Candida albicans [7]): 0.0039 µg/mL (≈ 0.0112 µM) | MFC (Aspergillus niger): 16 µg/mL (≈ 45.8 µM) | MIC (Aspergillus niger): 0.5 µg/mL (≈ 1.43 µM) | MFC (Candida albicans [8]): > 64 µg/mL | MIC (Candida albicans [8]): 0.0039 µg/mL (≈ 0.0112 µM) | MIC (Candida albicans [9]): 0.5 µg/mL (≈ 1.43 µM) | MIC50 [10]: 0.0625 µg/mL (≈ 0.179 µM) | MIC90 [10]: 0.125 µg/mL (≈ 0.358 µM) | MIC (Candida albicans [11]): 0.25 µg/mL (≈ 0.716 µM) | MIC50 (Cryptococcus neoformans [12]): 0.0313 µg/mL (≈ 0.0896 µM) | MIC90 (Cryptococcus neoformans [12]): 0.0625 µg/mL (≈ 0.179 µM) | MIC (Candida albicans [13]): 0.0625 µg/mL (≈ 0.179 µM) | MIC50 (Candida tropicalis): 0.0625 µg/mL (≈ 0.179 µM) | MIC90 (Candida tropicalis): 0.0625 µg/mL (≈ 0.179 µM) | MFC (Candida albicans [14]): > 64 µg/mL | MIC (Candida albicans [14]): 0.0039 µg/mL (≈ 0.0112 µM) | MFC (Nakaseomyces glabratus): > 64 µg/mL | MIC (Nakaseomyces glabratus): 0.25 µg/mL (≈ 0.716 µM) | MFC (Saccharomyces cerevisiae): > 64 µg/mL | MIC (Saccharomyces cerevisiae): 0.125 µg/mL (≈ 0.358 µM) | MFC (Rhizopus arrhizus): 32 µg/mL (≈ 91.6 µM) | MIC (Rhizopus arrhizus): 8 µg/mL (≈ 22.9 µM)
